Results as given in ChEMBL document CHEMBL2150948, “Quinolinyl Pyrimidines: Potent Inhibitors of NDH-2 as a Novel Class of Anti-TB Agents” (ACS Med Chem Lett, 2012).
Converted amounts (≈) assume the structure as drawn.

Columns and labels:
[1] = tested on: Mycobacterium tuberculosis; assay: Antimycobacterial activity against Mycobacterium tuberculosis assessed as growth inhibition after 5 days by MABA/resazurin assay; assay type: functional; settings: 120 h
[2] = Inhibition of Mycobacterium tuberculosis NDH-2 by UV spectrophotometry
Method in brief: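 Purified Mtb NDH-2 at 1 nM in 50 mM Hepes-NaOH pH 7.5 with 100 mM NaCl, 0.008% Brij-35 and 300 μM NADH; reaction started with 50 μM menadione, run 1 h at 37 °C. NADH oxidation followed as fall in absorbance at 340 nm. Screening at 20 μM, then concentration-response for IC50.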

[3] = Partition coefficient, log D of the compound; assay type: physicochemical; settings: octanol/water
[4] = Solubility of the compound in 0.1 M phosphate buffer after 24 hrs by UV/MS analysis; assay type: physicochemical
Method in brief: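 Solubility measured in presence of 2% (v/v) DMSO.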

[5] = Fraction unbound in plasma at 20 uM after 18 hrs by equilibrium dialysis method; assay type: ADME, cell-free
[6] = Intrinsic clearance in mouse microsomes assessed per mg protein at 100 uM by HPLC analysis; assay type: ADME, Microsome
[7] = Toxicity in RBC assessed as hemolysis; assay type: cell-based; settings: erythrocyte
Saccharomyces cerevisiae = assay: Antimicrobial activity against Saccharomyces cerevisiae; assay type: organism-based

Compound	MIC [1]	IC50 [2]	logD [3]	solubility at 24 h [4]	fraction unbound at 18 h, 20 µM [5]	microsomal CLint at 100 µM [6]	MHC [7]	MIC (Saccharomyces cerevisiae)
Nc1nc(Nc2ccc3nc(-c4ccc(F)cc4)cc(N)c3c2)cc(-c2ccc(Cl)cc2)n1	1.91 µM (≈ 0.873 µg/mL)	43 nM	3	6 µM (≈ 2.74 µg/mL)	0.008	13.4 µL/min/mg	> 32 µg/mL	> 32 µg/mL
Cc1cccc(-c2cc(Nc3ccc4nc(-c5ccc(F)cc5)cc(N)c4c3)nc(N)n2)c1	< 0.81 µM	96 nM	3.18	70 µM (≈ 30.6 µg/mL)	0.0144	–	> 32 µg/mL	> 32 µg/mL
Nc1nc(Nc2ccc3nc(-c4ccc(F)cc4)cc(N)c3c2)cc(-c2ccc(C(F)(F)F)cc2)n1	2.88 µM (≈ 1.41 µg/mL)	81 nM	2.16	2450 µM (≈ 1200 µg/mL)	–	< 4 µL/min/mg	> 32 µg/mL	> 32 µg/mL
Nc1nc(Nc2ccc3nc(-c4ccc(F)cc4)cc(N)c3c2)cc(-c2ccc(F)cc2)n1	1.14 µM (≈ 0.502 µg/mL)	53 nM	3.06	12 µM (≈ 5.29 µg/mL)	0.0249	–	> 32 µg/mL	> 32 µg/mL
Nc1nc(Nc2ccc3nc(-c4ccc(F)cc4)cc(N)c3c2)cc(-c2cccc(Cl)c2)n1	2.19 µM (≈ 1 µg/mL)	50 nM	3.06	15 µM (≈ 6.85 µg/mL)	–	–	> 32 µg/mL	> 32 µg/mL
Nc1nc(Nc2ccc3nc(-c4ccc(F)cc4)cc(N)c3c2)cc(-c2ccccc2)n1	1.67 µM (≈ 0.706 µg/mL)	73 nM	–	–	–	–	–	–
Nc1nc(Nc2ccc3nc(-c4ccc(F)cc4)cc(N)c3c2)cc(-c2ccccc2F)n1	3.21 µM (≈ 1.41 µg/mL)	187 nM	–	–	–	–	–	–
COc1ccccc1-c1cc(Nc2ccc3nc(-c4ccc(F)cc4)cc(N)c3c2)nc(N)n1	4.42 µM (≈ 2 µg/mL)	< 620 nM	–	–	–	–	–	–
COc1cccc(-c2cc(N)c3cc(Nc4cc(-c5ccc(Cl)cc5)nc(N)n4)ccc3n2)c1	2.13 µM (≈ 0.999 µg/mL)	< 260 nM	–	–	–	–	–	–
Nc1nc(Nc2ccc3nc(-c4ccc(F)cc4)cc(N)c3c2)cc(-c2ccccn2)n1	9.45 µM (≈ 4 µg/mL)	133 nM	–	–	–	–	–	–
CC(C)c1cc(Nc2ccc3nc(-c4ccc(F)cc4)cc(N)c3c2)nc(N)n1	7.28 µM (≈ 2.83 µg/mL)	1470 nM	–	–	–	–	–	–
CCc1cc(Nc2ccc3nc(-c4ccc(F)cc4)cc(N)c3c2)nc(N)n1	15.1 µM (≈ 5.66 µg/mL)	2400 nM	–	–	–	–	–	–
Cc1cc(Nc2ccc3nc(-c4ccc(F)cc4)cc(N)c3c2)nc(N)n1	22.2 µM (≈ 8 µg/mL)	601 nM	–	–	–	–	–	–
Cc1cccc(-c2cc(Nc3ccc4nccc(N)c4c3)nc(N)n2)c1	48.9 µM (≈ 16.7 µg/mL)	10800 nM	–	–	–	–	–	–
Cn1ccc(-c2cc(Nc3ccc4nc(-c5ccc(F)cc5)cc(N)c4c3)nc(N)n2)n1	53.1 µM (≈ 22.6 µg/mL)	1380 nM	–	–	–	–	–	–
Nc1nc(Nc2cnc3ccccc3c2)cc(-c2cccc(Cl)c2)n1	> 73 µM	5770 nM	–	–	–	–	–	–
Nc1nc(Nc2cnc3ccccc3c2)cc(-c2ccc(C(F)(F)F)cc2)n1	66.6 µM (≈ 25.4 µg/mL)	2050 nM	–	–	–	–	–	–
Cc1cc(Nc2ccc3nc(C)ccc3c2)nc(C)n1	> 121 µM	> 100000 nM	–	–	–	–	–	–
